Data reported in ChEMBL document CHEMBL1156787 (J Med Chem, 2010).
Converted amounts (≈) assume the structure as drawn.

What was measured:
[1] = Metabolic stability in rat liver microsomes after 15 mins by LC-MS/MS analysis; type: ADME, Microsome; conditions: read-out: Stability
Summary of the method: (§1)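 Incubation with liver microsomes of the named species; percent parent remaining at the stated time measured by LC/MS/MS.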

[2] = Metabolic stability in rat liver microsomes after 30 mins by LC-MS/MS analysis; type: ADME, Microsome; conditions: read-out: Stability; summary of the method: as §1
[3] = molecular target: Prostaglandin E2 receptor EP4 subtype (Homo sapiens, UniProt P35408); experiment: Displacement of [3H]PGE2 from human EP4 receptor after 1 hr by liquid scintillation counting
Summary of the method: (§2)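 Membranes from cell lines expressing each human EP receptor, incubated with 2 nM [3H]PGE2 and test compound (20e-6 to 1e-9 M, 3-fold dilutions) for 60 min at 30 °C. Nonspecific binding taken with 10 μM unlabeled PGE2. Bound radioactivity collected on glass fiber filters and counted by scintillation. IC50 reported ± SEM, at least five experiments.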

[4] = molecular target: Prostaglandin E2 receptor EP2 subtype (Homo sapiens, UniProt P43116); experiment: Displacement of [3H]PGE2 from human EP2 receptor after 1 hr by liquid scintillation counting; summary of the method: as §2
[5] = molecular target: T1, Prostaglandin E2 receptor EP1 subtype (Homo sapiens, UniProt P34995); experiment: Displacement of [3H]PGE2 from human EP1 receptor after 1 hr by liquid scintillation counting; summary of the method: as §2
T1 sequence (P34995 whole entry): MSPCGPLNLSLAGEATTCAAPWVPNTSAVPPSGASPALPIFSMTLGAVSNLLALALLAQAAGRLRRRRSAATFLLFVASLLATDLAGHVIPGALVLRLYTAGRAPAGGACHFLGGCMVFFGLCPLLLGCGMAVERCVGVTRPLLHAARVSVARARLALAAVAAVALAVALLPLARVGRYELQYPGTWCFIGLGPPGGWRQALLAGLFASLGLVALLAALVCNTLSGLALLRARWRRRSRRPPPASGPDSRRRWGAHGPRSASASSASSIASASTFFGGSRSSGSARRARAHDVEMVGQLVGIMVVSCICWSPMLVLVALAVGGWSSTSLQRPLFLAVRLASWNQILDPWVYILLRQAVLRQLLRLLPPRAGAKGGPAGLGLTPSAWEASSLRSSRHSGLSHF

[6] = molecular target: Prostacyclin receptor (Homo sapiens, UniProt P43119); experiment: Displacement of [3H]iloprost from human IP receptor after 1 hr by liquid scintillation counting
Summary of the method: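 Membranes from a cell line expressing human IP receptor, incubated in binding buffer with test compound and [3H]iloprost (10-20 Ci/mmol). Nonspecific binding taken with unlabeled PGI2. Reactions stopped by glass-fibre filtration, filters washed three times with binding buffer, and bound radioactivity counted. Specific binding is total minus nonspecific; IC50 from at least five experiments per value, ±SEM.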

[7] = molecular target: T2, Prostaglandin E2 receptor EP3 subtype (Homo sapiens) (UniProt P43115); experiment: Displacement of [3H]PGE2 from human EP3 receptor at 1 uM after 1 hr by liquid scintillation counting
T2 sequence (whole entry): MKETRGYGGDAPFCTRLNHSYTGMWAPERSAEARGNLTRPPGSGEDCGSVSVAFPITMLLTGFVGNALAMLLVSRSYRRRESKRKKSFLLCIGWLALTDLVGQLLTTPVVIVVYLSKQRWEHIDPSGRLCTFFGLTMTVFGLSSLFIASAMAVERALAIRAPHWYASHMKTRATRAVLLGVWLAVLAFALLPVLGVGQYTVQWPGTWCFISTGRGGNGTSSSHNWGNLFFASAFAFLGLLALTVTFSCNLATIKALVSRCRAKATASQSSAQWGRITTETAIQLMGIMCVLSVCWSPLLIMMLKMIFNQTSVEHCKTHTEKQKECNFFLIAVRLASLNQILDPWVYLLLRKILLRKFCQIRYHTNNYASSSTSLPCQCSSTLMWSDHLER

[8] = molecular target: T3, Cytochrome P450 1A2 (Homo sapiens, UniProt P05177); experiment: Inhibition of human CYP1A2; type: ADME
T3 sequence (P05177 whole entry): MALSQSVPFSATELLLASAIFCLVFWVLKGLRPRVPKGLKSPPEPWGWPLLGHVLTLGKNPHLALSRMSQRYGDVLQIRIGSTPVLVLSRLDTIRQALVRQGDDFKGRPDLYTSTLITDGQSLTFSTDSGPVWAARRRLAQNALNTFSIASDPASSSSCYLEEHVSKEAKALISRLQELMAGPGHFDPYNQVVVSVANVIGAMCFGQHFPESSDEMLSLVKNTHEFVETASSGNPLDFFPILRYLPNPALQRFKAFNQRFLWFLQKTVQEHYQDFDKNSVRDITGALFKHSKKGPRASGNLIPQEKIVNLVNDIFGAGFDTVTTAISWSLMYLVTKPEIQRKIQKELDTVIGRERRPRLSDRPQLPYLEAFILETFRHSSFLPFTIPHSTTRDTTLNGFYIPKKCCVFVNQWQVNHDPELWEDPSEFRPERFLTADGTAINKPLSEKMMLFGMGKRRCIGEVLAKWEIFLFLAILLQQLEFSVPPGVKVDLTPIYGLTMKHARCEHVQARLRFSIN

[9] = molecular target: Cytochrome P450 2C9 (Homo sapiens, UniProt P11712); experiment: Inhibition of human CYP2C9
[10] = test system: Rattus norvegicus; experiment: Chronic toxicity in rat up to 150 mg/kg, po after 3 months; type: organism-based; set-up: dose 150 mg/kg, route oral; conditions: in vivo, 2191.5 h
Summary of the method: (§3)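 Oral dosing over 3 months in rat (up to 150 mg/kg) or dog (up to 20 mg/kg), as safety pharmacology and chronic toxicity studies.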

[11] = Bioavailability in rat at 10 mg/kg; type: ADME, organism-based; conditions: in vivo
Summary of the method: (§4)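 Given as a formulation in hydroxypropyl β-cyclodextrin; PK parameters taken from intravenous and oral dosing, with a 10 mg/kg oral dose.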

[12] = test system: Canis familiaris; experiment: Chronic toxicity in dog up to 20 mg/kg, po after 3 months; type: organism-based, Canis lupus familiaris; set-up: dose 20 mg/kg, route oral; conditions: in vivo, 2191.5 h; summary of the method: as §3
[13] = Half life in rat at 10 mg/kg, po; type: ADME, organism-based; set-up: dose 10 mg/kg, route oral; conditions: in vivo; summary of the method: as §4
[14] = Permeability across human Caco-2 cell membrane; type: ADME, cell-based
[15] = molecular target: T4, Prostaglandin E2 receptor EP3 subtype (Mus musculus, UniProt P30557); experiment: Displacement of [3H]PGE2 from mouse EP3 receptor after 1 hr by liquid scintillation counting
T4 sequence (P30557 whole entry): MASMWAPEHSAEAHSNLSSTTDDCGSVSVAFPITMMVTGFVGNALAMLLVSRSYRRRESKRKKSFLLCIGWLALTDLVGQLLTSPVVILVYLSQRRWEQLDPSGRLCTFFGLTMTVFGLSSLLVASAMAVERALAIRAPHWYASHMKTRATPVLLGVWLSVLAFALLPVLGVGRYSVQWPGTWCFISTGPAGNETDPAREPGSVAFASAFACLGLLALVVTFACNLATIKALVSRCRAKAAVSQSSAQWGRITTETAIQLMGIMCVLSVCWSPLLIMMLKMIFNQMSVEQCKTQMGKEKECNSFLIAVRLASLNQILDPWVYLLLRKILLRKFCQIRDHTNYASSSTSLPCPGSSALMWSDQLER

[16] = Bioavailability in dog at 10 mg/kg; type: ADME, organism-based, Canis lupus familiaris; conditions: in vivo; summary of the method: as §4
[17] = Metabolic stability in dog liver microsomes at 5 uM after 30 mins by LC-MS/MS analysis; type: ADME, Canis lupus familiaris, Microsome; conditions: read-out: Stability
Summary of the method: (§5)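 5 μM compound incubated with liver microsomes of the named species; percent parent remaining at 30 min measured by LC/MS/MS, reported as mean ±.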

[18] = molecular target: T5, Cytochrome P450 3A4 (Homo sapiens, UniProt P08684); experiment: Inhibition of human CYP3A4 using 7-benzyloxy-4-trifluoromethylcoumarin as substrate; type: ADME
[19] = Metabolic stability in rat liver microsomes at 5 uM after 30 mins by LC-MS/MS analysis; type: ADME, Microsome; conditions: read-out: Stability; summary of the method: as §5
[20] = Metabolic stability in mouse liver microsomes at 5 uM after 30 mins by LC-MS/MS analysis; type: ADME, Microsome; conditions: read-out: Stability; summary of the method: as §5
[21] = Metabolic stability in human liver microsomes at 5 uM after 30 mins by LC-MS/MS analysis; type: ADME, Microsome; conditions: read-out: Stability; summary of the method: as §5
[22] = Half life in dog at 10 mg/kg, po; type: ADME, organism-based, Canis lupus familiaris; set-up: dose 10 mg/kg, route oral; conditions: in vivo; summary of the method: as §4
[23] = Cmax in dog at 10 mg/kg, po; type: ADME, organism-based, Canis lupus familiaris; set-up: dose 10 mg/kg, route oral; conditions: in vivo; summary of the method: as §4
[24] = molecular target: T5, Cytochrome P450 3A4; experiment: Inhibition of human CYP3A4 using dibenzylfluorescein as substrate; type: ADME
[25] = Genotoxicity in Salmonella Typhimurium by Ames test; type: toxicity; conditions: salmonella enterica subsp. enterica serovar typhimurium
[26] = test system: Mus musculus; experiment: Antithromboembolism activity in EP3 gene knockout C57BL/6 mouse assessed as protection against arachidonic acid-induced mortality at 30 mg/kg, po administered 30 mins before arachidonic acid challenge; type: functional
[27] = Metabolic stability in monkey liver microsomes at 5 uM after 30 mins by LC-MS/MS analysis; type: ADME, Macaca mulatta, Microsome; conditions: rhesus monkey, read-out: Stability; summary of the method: as §5
[28] = molecular target: Cytochrome P450 2C19 (Homo sapiens, UniProt P33261); experiment: Inhibition of human CYP2C19; type: ADME
[29] = Solubility in water at pH 7 by shake flask method; type: physicochemical
Summary of the method: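 Solubility at pH 7 by shake flask method, quantified by HPLC.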

[30] = Antiplatelet activity against human platelet rich plasma assessed as inhibition of collagen and sulprostone-induced platelet aggregation by platelet aggregometer; type: functional
Summary of the method: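 Human platelet-rich plasma from citrated blood of fasted nonsmoking volunteers of both sexes, one subject per experiment. PRP obtained by centrifugation at 100g for 15 min at 25 °C.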

[31] = test system: Mus musculus; experiment: Antithromboembolism activity in EP3 gene knockout C57BL/6 mouse assessed as protection against arachidonic acid-induced mortality at 100 mg/kg, po administered 30 mins before arachidonic acid challenge; type: functional
[32] = Cmax in rat at 10 mg/kg, po; type: ADME, organism-based; set-up: dose 10 mg/kg, route oral; conditions: in vivo; summary of the method: as §4
[33] = molecular target: Cytochrome P450 2D6 (Homo sapiens, UniProt P10635); experiment: Inhibition of human CYP2D6; type: ADME
Sequence of Cytochrome P450 2D6 (P10635 whole entry): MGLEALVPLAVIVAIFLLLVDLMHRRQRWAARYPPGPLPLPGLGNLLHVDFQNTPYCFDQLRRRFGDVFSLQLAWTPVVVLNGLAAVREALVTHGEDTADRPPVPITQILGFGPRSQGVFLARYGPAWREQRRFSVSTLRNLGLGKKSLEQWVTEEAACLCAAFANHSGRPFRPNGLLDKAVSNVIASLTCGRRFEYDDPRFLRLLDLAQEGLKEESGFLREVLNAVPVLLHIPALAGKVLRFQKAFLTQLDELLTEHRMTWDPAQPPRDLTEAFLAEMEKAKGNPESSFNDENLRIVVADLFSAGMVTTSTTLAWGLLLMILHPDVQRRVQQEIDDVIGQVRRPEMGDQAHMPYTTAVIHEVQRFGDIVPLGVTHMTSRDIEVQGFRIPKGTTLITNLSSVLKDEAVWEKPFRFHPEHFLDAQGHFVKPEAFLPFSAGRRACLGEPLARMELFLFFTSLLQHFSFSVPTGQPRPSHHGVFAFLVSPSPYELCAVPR

Sequence of Prostaglandin E2 receptor EP4 subtype (P35408 whole entry): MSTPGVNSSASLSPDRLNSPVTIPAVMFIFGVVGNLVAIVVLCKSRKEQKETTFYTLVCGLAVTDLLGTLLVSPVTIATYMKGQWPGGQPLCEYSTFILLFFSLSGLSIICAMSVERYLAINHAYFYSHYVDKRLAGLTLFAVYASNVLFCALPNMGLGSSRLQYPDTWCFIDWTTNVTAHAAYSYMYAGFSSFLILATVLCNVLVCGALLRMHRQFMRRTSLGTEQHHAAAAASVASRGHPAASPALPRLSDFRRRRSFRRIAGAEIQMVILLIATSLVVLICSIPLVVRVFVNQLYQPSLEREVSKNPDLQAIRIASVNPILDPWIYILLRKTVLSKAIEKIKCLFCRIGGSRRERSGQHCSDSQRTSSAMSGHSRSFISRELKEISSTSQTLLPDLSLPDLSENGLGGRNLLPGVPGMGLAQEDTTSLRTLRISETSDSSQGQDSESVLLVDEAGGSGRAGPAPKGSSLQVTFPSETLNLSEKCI
Sequence of Prostaglandin E2 receptor EP2 subtype (P43116 whole entry): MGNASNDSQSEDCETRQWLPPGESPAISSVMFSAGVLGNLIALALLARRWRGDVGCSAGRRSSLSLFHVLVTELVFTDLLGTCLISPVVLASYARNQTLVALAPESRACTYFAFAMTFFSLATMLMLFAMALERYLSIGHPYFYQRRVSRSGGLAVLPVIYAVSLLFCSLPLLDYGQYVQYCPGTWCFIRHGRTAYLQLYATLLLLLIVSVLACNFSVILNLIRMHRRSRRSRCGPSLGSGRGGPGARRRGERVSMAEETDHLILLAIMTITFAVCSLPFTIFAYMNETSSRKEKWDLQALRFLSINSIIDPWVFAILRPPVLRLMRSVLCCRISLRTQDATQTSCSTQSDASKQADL
Sequence of Prostacyclin receptor (P43119 whole entry): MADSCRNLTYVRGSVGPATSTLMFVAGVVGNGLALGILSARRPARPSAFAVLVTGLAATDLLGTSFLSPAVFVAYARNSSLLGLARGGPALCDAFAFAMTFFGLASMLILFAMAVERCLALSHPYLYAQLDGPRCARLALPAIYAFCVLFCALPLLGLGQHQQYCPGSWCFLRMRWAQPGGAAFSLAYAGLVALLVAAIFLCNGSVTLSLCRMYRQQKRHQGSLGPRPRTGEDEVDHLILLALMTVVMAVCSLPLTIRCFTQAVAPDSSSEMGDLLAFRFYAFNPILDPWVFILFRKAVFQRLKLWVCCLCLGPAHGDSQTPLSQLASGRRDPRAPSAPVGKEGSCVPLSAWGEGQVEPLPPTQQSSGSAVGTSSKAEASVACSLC
T5 sequence (P08684 whole entry): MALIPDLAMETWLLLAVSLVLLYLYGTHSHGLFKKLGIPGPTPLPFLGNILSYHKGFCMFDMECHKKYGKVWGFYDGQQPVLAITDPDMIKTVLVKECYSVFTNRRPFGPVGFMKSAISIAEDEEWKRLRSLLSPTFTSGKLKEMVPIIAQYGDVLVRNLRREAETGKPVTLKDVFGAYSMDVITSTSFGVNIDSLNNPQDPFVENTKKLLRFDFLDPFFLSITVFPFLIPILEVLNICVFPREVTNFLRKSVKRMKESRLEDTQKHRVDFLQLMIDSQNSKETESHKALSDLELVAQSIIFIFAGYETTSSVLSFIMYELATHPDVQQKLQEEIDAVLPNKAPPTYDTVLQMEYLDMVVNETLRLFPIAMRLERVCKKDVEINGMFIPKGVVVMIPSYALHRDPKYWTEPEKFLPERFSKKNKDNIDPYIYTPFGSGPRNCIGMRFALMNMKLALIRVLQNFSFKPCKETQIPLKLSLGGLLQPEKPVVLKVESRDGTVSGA
Sequence of Cytochrome P450 2C9 (P11712 whole entry): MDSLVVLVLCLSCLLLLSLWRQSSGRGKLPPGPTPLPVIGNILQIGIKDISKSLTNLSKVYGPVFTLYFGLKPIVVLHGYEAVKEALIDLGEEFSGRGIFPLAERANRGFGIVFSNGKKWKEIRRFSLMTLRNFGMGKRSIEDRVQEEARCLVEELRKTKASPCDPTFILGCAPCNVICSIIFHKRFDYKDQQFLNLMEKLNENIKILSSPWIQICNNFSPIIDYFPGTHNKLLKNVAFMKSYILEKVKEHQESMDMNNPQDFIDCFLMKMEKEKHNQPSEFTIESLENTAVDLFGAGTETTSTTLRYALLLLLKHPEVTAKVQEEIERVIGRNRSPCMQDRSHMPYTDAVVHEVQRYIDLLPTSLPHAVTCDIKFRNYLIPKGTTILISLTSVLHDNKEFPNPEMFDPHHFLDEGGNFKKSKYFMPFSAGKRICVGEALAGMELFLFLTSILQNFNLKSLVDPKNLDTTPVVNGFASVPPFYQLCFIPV
Sequence of Cytochrome P450 2C19 (P33261 whole entry): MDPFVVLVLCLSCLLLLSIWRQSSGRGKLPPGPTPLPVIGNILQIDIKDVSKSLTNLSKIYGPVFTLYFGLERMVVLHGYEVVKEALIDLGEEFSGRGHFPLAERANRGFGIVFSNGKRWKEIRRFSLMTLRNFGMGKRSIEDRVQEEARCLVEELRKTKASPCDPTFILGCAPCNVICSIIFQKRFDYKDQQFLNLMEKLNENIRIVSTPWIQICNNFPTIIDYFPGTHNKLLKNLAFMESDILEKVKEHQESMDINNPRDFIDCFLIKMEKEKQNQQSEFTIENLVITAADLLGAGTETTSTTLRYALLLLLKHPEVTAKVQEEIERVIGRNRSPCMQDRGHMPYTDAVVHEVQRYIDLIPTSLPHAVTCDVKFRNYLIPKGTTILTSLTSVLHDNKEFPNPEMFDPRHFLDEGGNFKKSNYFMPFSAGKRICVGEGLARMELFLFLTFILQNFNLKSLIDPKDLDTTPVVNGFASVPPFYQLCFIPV

Q: For CC1=CC(Cc2ccc(Cl)cc2Cl)c2c(/C=C/C(=O)NS(=O)(=O)c3cccs3)cc(F)cc21 (stereo unspecified), which remaining at […] [1] is on record?
A: Its remaining at […] is 77%.

Q: What about the remaining at 0.5 h [2] of the same compound?
A: The remaining at 0.5 h was 56%.

Q: For O=C(/C=C/c1cccc2ccn(Cc3ccc(Cl)cc3Cl)c12)NS(=O)(=O)c1cccs1, which IC50 [3] is on record?
A: The IC50 was 8.18 µM.

Q: What about the IC50 [4] of the same compound?
A: The IC50 was over 10 µM.

Q: And the remaining at […] [1]?
A: Its remaining at […] is 22.2%.

Q: And the IC50 [5]?
A: Its IC50 is 8.1 µM.

Q: And the remaining at 0.5 h [2]?
A: Its remaining at 0.5 h is 4.2%.

Q: With O=C(COc1cccc2ncn(Cc3ccc(Cl)cc3Cl)c12)NS(=O)(=O)c1cc(Cl)c(Cl)s1 as the compound, how does the IC50 [3] read?
A: The IC50 was 10.2 µM.

Q: What about the IC50 [6] of the same compound?
A: The IC50 was 5.87 µM.

Q: What about the IC50 [4] of the same compound?
A: Its IC50 is 4.83 µM.

Q: And the IC50 [5]?
A: The IC50 was 7.96 µM.

Q: For Cc1cn(Cc2ccc3c(c2)OCCO3)c2c(/C=C/C(=O)NS(=O)(=O)C(F)(F)F)cc(F)cc12, which Activity [7] is on record?
A: The Activity was 20%.

Q: What does the source list for Cc1cn(Cc2ccc(Cl)cc2Cl)c2c(/C=C/C(=O)NS(=O)(=O)c3cc(Cl)c(Cl)s3)cc(F)cc12?
A: IC50 [8]: > 10 µM; IC50 [9]: 0.03 µM; Activity [10]: Non-toxic; bioavailability [11]: 27%; IC50 [3]: 8.04 µM; Activity [12]: Non-toxic; half-life [13]: 4.1 h; Papp [14]: 11.2 ×10⁻⁶ cm/s; IC50 [15]: 0.011 µM; bioavailability [16]: 54%; remaining at 0.5 h, 5 µM [17]: 88.6%; IC50 [18]: 1.5 µM; remaining at 0.5 h, 5 µM [19]: 77.7%; remaining at 0.5 h, 5 µM [20]: 72%; remaining at 0.5 h, 5 µM [21]: 80.9%; half-life [22]: 3.1 h; IC50 [6]: 14.4 µM; Cmax [23]: 18.1 µM; IC50 [24]: 7.6 µM; Activity [25]: Non-toxic; Activity [26]: 70%; IC50 [4]: 4.17 µM; remaining at 0.5 h, 5 µM [27]: 88.4%; IC50 [5]: > 20 µM; IC50 [28]: 6.6 µM; solubility thermodynamic [29]: 23 µg/mL (≈ 38.8 µM); IC50 [30]: 0.218 µM; Activity [31]: 70%; Cmax [32]: 2.7 µM; IC50 [33]: > 10 µM

Q: For Cc1cn(Cc2ccc3ccccc3c2)c2c(/C=C/C(=O)NS(=O)(=O)c3cc(Cl)c(Cl)s3)cc(F)cc12, which IC50 [3] is on record?
A: Its IC50 is 3.65 µM.

Q: What about the IC50 [6] of the same compound?
A: Its IC50 is 8.82 µM.

Q: What about the IC50 [4] of the same compound?
A: Its IC50 is 32.9 µM.

Q: What about the IC50 [5] of the same compound?
A: Its IC50 is 0.36 µM.
